Compound activity (PubChem)
PP1 inh – PP1-alpha (human) inhibition in PP5 counter-screen | P62136 | inhibition, % at 6.7 µM | AID 2235 | 320,000 tested, 0.9% active | purified PP1alpha, OMFP fluorescence;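 active = inhibition above the mean inhibition of all tested compounds plus 3 SD, computed separately for each screening campaign, cut at about 15% in these data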
core dimer inh – HCV core protein dimerization inhibition; TR-FRET GST/Flag-core106 dimerization, 1536-well; AID 1899; 300,000 tested, 0.33% active; inhibition, % at 5 µM;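 active = inhibition above the mean of all tested compounds plus 3 SD, set per screening campaign, cut at about 45% in these data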
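Assay system – GST-tagged and Flag-tagged HCV core protein residues 1-106 · Quantity – core106 proteins, GST 13.5 nM and Flag 17 nM · Benchmarks – unlabelled core106 and no-GST-core106 wells · Read-out basis – percent inhibition of core106 dimerization signal · Detection – time-resolved FRET, ex 340 nm, em 617 and 671 nm · Schedule – 4 h at 22.5 °C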
PP5 inh – PP5 (human) phosphatase inhibition; purified PP5c, OMFP substrate fluorescence; inhibition, % at 6.7 µM; 320,000 tested, 0.18% active; AID 1987;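 active = inhibition above the campaign's mean inhibition across all tested compounds plus 3 SD, cut at about 9.5% in these data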
Target sequence (P53041 whole entry, looked up): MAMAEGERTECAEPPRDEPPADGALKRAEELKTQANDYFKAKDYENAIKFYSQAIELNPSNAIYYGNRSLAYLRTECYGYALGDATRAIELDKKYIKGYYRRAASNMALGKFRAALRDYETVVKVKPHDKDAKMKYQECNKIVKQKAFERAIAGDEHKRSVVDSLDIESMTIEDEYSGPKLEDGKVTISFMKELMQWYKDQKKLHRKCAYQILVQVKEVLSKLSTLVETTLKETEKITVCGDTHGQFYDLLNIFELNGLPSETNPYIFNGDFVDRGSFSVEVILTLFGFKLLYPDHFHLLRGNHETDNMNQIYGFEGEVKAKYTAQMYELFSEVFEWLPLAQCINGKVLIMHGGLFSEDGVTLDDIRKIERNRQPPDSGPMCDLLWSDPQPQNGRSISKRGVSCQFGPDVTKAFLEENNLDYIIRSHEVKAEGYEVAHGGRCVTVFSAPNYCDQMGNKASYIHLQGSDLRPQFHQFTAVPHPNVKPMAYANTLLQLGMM
Myeloid diff MLP – myeloid differentiation induction | ER-HoxA9 myeloid progenitors, lysozyme-GFP differentiation, flow cytometry | calls only at 10 µM | 360,000 tested, 1% active | AID 624256;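 active = normalized GFP-positive differentiation at or above the plate's own cutoff, the solvent-only control mean plus 3 SD; inconclusive = no clear call, values can overlap the other calls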;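 also: cells exposed to compound for four days before flow analysis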
NadD block – inhibitors of Staphylococcus aureus NadD | purified NadD enzyme, colorimetric absorbance read-out | 360,000 tested, 0.78% active | inhibition, % at 20 µM; in the data active = inhibition above about 26%
CTSL1 counter – cathepsin L1 inhibition, PFM18AAP counter-screen | recombinant F. hepatica cathepsin L1, Z-Leu-Arg-MCA fluorescence | inhibition, % at 5.96 µM | 300,000 tested, 0.49% active | AID 1906;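 active = inhibition above the mean of all tested compounds plus 3 SD, set per screening campaign, cut at about 17% in these data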
Myeloid diff – promotes myeloid progenitor differentiation. calls only. 2,300 tested, 2% active. shares compounds with Myeloid diff MLP. ER-HoxA9 myeloid progenitors, GFP/Mac1 double-positive flow;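 active = share of green or green-and-red cells above 9 and 9% in run 1 or 4 and 3% in run 2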
GFP autofluor – counter-screen for myeloid differentiation promoters: compound fluorescence; ER-HoxA9 myeloid progenitors, no estrogen, GFP autofluorescence flow cytometry; vehicle wells 0%, positive control 100%; shares compounds with Myeloid diff MLP; fluorescence response, % (test concentration not listed); 2,300 tested, 7.4% active;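 active = over 5% cells positive for green fluorescent reporter, or over 2% positive for both it and APC stain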
Numbers stand for hits; 0 = inactive; ? = inconclusive; - = no result given; + = active, no number. Rows were chosen to be rich in hits. Some 3.1% of all compounds tested hit in one or more screens of this group.

SMILES | PP1 inh | core dimer inh | PP5 inh | Myeloid diff MLP | NadD block | CTSL1 counter | Myeloid diff | GFP autofluor
Cc1ccc(NC(=O)c2c(C)nn(-c3ccccc3)c2Cl)cc1 | 0 | 0 | 0 | 0 | 0 | 0 | - | -
CC1(C)CNC(=O)C=C(c2ccccc2)C1 | 0 | 0 | 0 | + | 0 | 0 | 0 | 0
O=C1N[C@H](Cc2ccccc2)COC(=O)[C@@H](Cc2ccc(F)cc2)CC/C=C/C[C@H]1CC(=O)N(CCO)Cc1ccccc1 | - | - | - | 0 | 0 | - | - | -
COc1ccc(CNc2ccccc2)cc1Br | 0 | 0 | 0 | 0 | 0 | 0 | 0 | 0
Cc1cnc(NC(=O)CSc2nc3ccccc3s2)s1 | 0 | 0 | 0 | 0 | 0 | 0 | - | -
CC(=Nc1ccccc1)C1=C(O)C(CC(C)C)NC1=O (stereo not drawn) | - | - | - | 0 | 0 | - | - | -
CCOc1ccc(C(=O)C[n+]2cccc3cc(C)ccc32)cc1 | 0 | 0 | 0 | + | 0 | 0 | 0 | 54
COc1cc(/C=C2/SC(=O)NC2=O)ccc1Oc1ccc([N+](=O)[O-])cc1[N+](=O)[O-] | 0 | 0 | 0 | + | 0 | 0 | 0 | 0
CC1(C(=O)NC2CCCCC2)CCC(=O)N1Cc1cccs1 (stereo not drawn) | 0 | 0 | 0 | 0 | 0 | 0 | 0 | 0
O=S(=O)(c1cccc(Br)c1)N1CCN(c2ccnc3cc(Cl)ccc23)CC1 | 0 | 0 | 0 | 0 | 0 | 0 | - | -
COc1ccc(/C=C/C(=O)NCCC(=O)N2CCCN(C)CC2)cc1 | 0 | 0 | 0 | 0 | 0 | 0 | 0 | 0
CC(C)C[C@@H](CN1CCCC1CN1C(=S)NC[C@@H]1Cc1ccc(O)cc1)N1C[C@H](Cc2ccccc2)N(CC2CCCCC2)C1=S (stereo partly drawn) | - | - | - | 0 | 0 | - | - | -
Cc1ccc2nc(C(C)(C)C)c(Cc3ccsc3)n2c1 | - | - | - | 0 | 0 | - | - | -
Cc1cccc(-c2noc(CN(C(=O)c3c(-c4ccccc4Cl)noc3C)C(C)C)n2)c1 | 0 | 0 | 0 | 0 | 0 | 0 | - | -
COc1ccc2c(ccc[n+]2CC(=O)c2ccccc2)c1 | - | - | - | 0 | 0 | - | - | -
O=C(CSc1nc2ccc(F)cc2c(=O)n1-c1ccccc1)Nc1ccc2c(c1)CCC2 | - | - | - | + | 0 | - | 0 | 0
COC1OC(c2ccccc2)=C(c2cnc(N)nc2)c2ccc(F)cc21 (stereo not drawn) | - | - | - | 0 | 0 | - | - | -
COc1ccc(C(=O)O)cc1S(=O)(=O)Nc1ccc(N2CCCCC2)cc1 | - | - | - | 0 | 0 | - | - | -
CC(C)(C)CC(C)(C)NCC(O)COc1c(F)cc(Br)cc1F (stereo not drawn) | 0 | 0 | 0 | + | 0 | 0 | 0 | 0
Cn1cnnc1SCC(=O)Nc1sc2c(c1C#N)CCCCC2 | 0 | 0 | 0 | 0 | 0 | 0 | - | -
COc1ccc(N2C(=O)CN=C2Nc2nc(C)cc(C)n2)cc1OC | 0 | 0 | 0 | + | 0 | 0 | 0 | 0
CCCCCCC/C=N/Nc1nnc(Cc2ccccc2)c(=O)[nH]1 | 0 | 0 | 0 | 0 | 0 | 0 | - | -
O=C(OCc1cn([C@@H]2C[C@H](c3ccccc3)N(Cc3cccs3)C[C@H]2O)nn1)c1ccccc1 | - | - | - | 0 | 0 | - | - | -
Cn1c(Cn2cnc(Cl)c2Cl)nc2ccccc21 | 0 | 0 | 0 | 0 | 0 | 0 | 0 | 0
CCN1/C(=N\N)c2cccc3cccc1c23 | 0 | 0 | 0 | + | 0 | 0 | 0 | 94
SMILES | PP1 inh | core dimer inh | PP5 inh | Myeloid diff MLP | NadD block | CTSL1 counter | Myeloid diff | GFP autofluor
CC1(C)CN(CCc2ccccc2)C(=O)[C@H]1CC(=O)Nc1ccccc1 | - | - | - | + | 0 | - | 0 | 10
COc1ccc(-c2ccc3[nH]c4c(c3c2)CCN2C[C@@H]([C@H](C)O)[C@@H](N(C)C(=O)Nc3cc(Cl)cc(Cl)c3)C[C@@H]42)cc1 | - | - | - | + | 0 | - | 0 | 0
CN1CCN(c2ccccc2/C=C2/C(=O)Nc3ccccc32)CC1 | 0 | 0 | 0 | 0 | 0 | 0 | 0 | 83
COc1ccc(-c2noc(CCC(=O)N3CCN(c4cccc(C(F)(F)F)c4)CC3)n2)cc1 | 0 | 0 | 0 | + | 0 | 0 | 0 | 0
Cc1nn(C)c(C)c1NC(=O)CSc1nc(-c2ccccc2F)nc2c1cnn2-c1ccccc1 | - | - | - | 0 | 0 | - | - | -
O=C(O)c1ccc(N=Cc2c(O)ccc3oc4c(c23)CCCC4)cc1 | 0 | 0 | 0 | 0 | 0 | 0 | - | -
O=[N+]([O-])c1ccccc1-c1ccc(C(=S)N2CCN(c3ccccc3)CC2)o1 | 0 | 0 | 0 | + | 0 | 0 | 0 | 0
C=CC[C@@H](CC(=O)N[C@H](CO)Cc1ccccc1)C(=O)N[C@H](COC(=O)[C@@H](CC=C)Cc1ccc(F)cc1)Cc1c[nH]c2ccccc12 | - | - | - | 0 | 0 | - | - | -
CCN(CC)c1ccc(/C=C2\CCC(/C=N/NC(=O)c3ccc(=O)n(C)c3)=C2N2CCOCC2)cc1 | 0 | 0 | 0 | + | 0 | 0 | 0 | 98
Cc1c(NC(=O)C(C)Sc2nc3ccccc3c(=O)n2CCO)c(=O)n(-c2ccccc2)n1C (stereo not drawn) | 0 | 0 | 0 | 0 | 0 | 0 | 0 | 0
CC(=O)OCCN(CCCn1c(-c2ccncc2)nc2ccccc21)c1nc(CN2CCCCC2)cs1 | 0 | 0 | 0 | 0 | 0 | 0 | - | -
COc1ncnc2c1ncn2CCCNCc1ccc2c(c1)OCO2 | - | - | - | 0 | 0 | - | - | -
COc1ccc(C(=O)NC(=S)Nc2cccc(S(=O)(=O)N3CCOCC3)c2)cc1 | 0 | 0 | 0 | 0 | 0 | 0 | 0 | 0
COc1ccccc1NC(=O)N1CCN(c2cc(-c3ccccc3)nc3ncnn23)CC1 | 0 | 0 | 0 | 0 | 0 | 0 | 0 | 0
Cc1c(-c2ccccc2)nc2ccccc2c1C(=O)Oc1ccc([N+](=O)[O-])cc1 | 0 | 0 | 0 | 0 | 0 | 0 | - | -
O=C(NCCNS(=O)(=O)c1cccc(C(F)(F)F)c1)c1cc(OCC(F)(F)F)ccc1OCC(F)(F)F | 0 | 0 | 0 | 0 | 0 | 0 | 0 | 0
Nc1ncn([C@@H]2O[C@H](CO)[C@@H](O)[C@H]2O)c(=O)n1 | 0 | 0 | 0 | 0 | 0 | 0 | 0 | 5.0
COC(=O)c1ccc(CNC(=O)[C@@H]2CCCN2S(=O)(=O)c2ccccc2F)cc1 | - | - | - | 0 | 0 | - | - | -
O=C(Nc1ccncc1)c1cccc(S(=O)(=O)N2CCN(c3ccc(F)cc3)CC2)c1 | 0 | 0 | 0 | 0 | 0 | 0 | 0 | 0
COc1cccc(OC)c1C(=O)Nc1nc2ccc(S(C)(=O)=O)cc2s1 | 0 | 0 | 0 | + | 0 | 0 | 0 | 0
CCOC(=O)c1cc2c(=O)n3ccccc3nc2n(C(C)C)c1=NC(=O)c1c(-c2c(F)cccc2Cl)noc1C | 0 | 0 | 0 | + | 0 | 0 | 0 | 0
